From ChEMBL document CHEMBL3286372, “Design, synthesis and structure-activity relationship of novel semi-synthetic flavonoids as antiproliferative agents” (2014)

Tests used:
[1] = Growth inhibition of human Hs 578T cells after 48 hrs by coulter counting analysis; format: functional
Outline: (§1)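 NCI five-dose screen at 0.01-100 µM, diluted from DMSO stocks in buffered saline (final DMSO <1%). Cells at 6×10^4 cells/ml in RPMI 1640 with 10% FBS, in duplicate wells, at 37 °C under 5% CO2 for 48 h. Cells diluted tenfold in saline and Coulter-counted. GI50, TGI and LC50 taken from log concentration-growth inhibition curves.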

[2] = Growth inhibition of human OVCAR3 cells after 48 hrs by coulter counting analysis; format: functional; settings: OVCAR-3, 48 h
Outline: (§2)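 Five-dose NCI-60 follow-up, 0.01–100 µM, made from DMSO stock in buffered saline (final DMSO <1%), in duplicate wells. Cells in RPMI 1640 with 10% FBS at 6×10^4 cells/ml, 37 °C, 5% CO2, 48 h. Cells diluted tenfold in saline, Coulter-counted and corrected for dilution. GI50, TGI and LC50 taken from log concentration–percent growth curves.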

ACHN = experiment: Growth inhibition of human ACHN cells after 48 hrs by coulter counting analysis; format: functional; outline: as §1
[3] = Growth inhibition of human BT549 cells after 48 hrs by coulter counting analysis; format: functional; settings: BT-549, 48 h; outline: as §1
SK-MEL-2 = experiment: Growth inhibition of human SK-MEL-2 cells after 48 hrs by coulter counting analysis; format: functional; settings: SK-MEL-2, 48 h; outline: as §2
[4] = Growth inhibition of human SF295 cells after 48 hrs by coulter counting analysis; format: functional; settings: SF-295, 48 h; outline: as §2
[5] = Growth inhibition of human HCC2998 cells after 48 hrs by coulter counting analysis; format: functional; settings: HCC 2998, 48 h; outline: as §1
NCI-H226 = experiment: Growth inhibition of human NCI-H226 cells after 48 hrs by coulter counting analysis; format: functional; settings: NCI-H226, 48 h; outline: as §2
MCF7 = experiment: Growth inhibition of human MCF7 cells after 48 hrs by coulter counting analysis; format: functional; settings: MCF7, 48 h; outline: as §1
T47D = experiment: Growth inhibition of human T47D cells after 48 hrs by coulter counting analysis; format: functional; outline: as §2
[6] = biological target: Glycogen synthase kinase-3 beta (Homo sapiens) (UniProt P49841); experiment: Inhibition of GSK-3beta (unknown origin) at 20 uM after 30 mins by scintillation counting analysis relative to control
Outline: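 Recombinant kinases, cloned, expressed and purified in-house. Radiometric ³³P-ATP assay with kinase at ~10-50 nM final and 1-5 µg peptide or protein substrate. Compound at 20 µM final, in duplicate. Reaction started by adding ATP, run 30 min at ambient temperature, then spotted on P81 phosphocellulose. Plates washed in 1% phosphoric acid and counted by scintillation. No-substrate blank subtracted. Result is mean % activity change versus DMSO control.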

M14 = experiment: Growth inhibition of human M14 cells after 48 hrs by coulter counting analysis; format: functional; settings: M14, 48 h; outline: as §1
[7] = Growth inhibition of human HOP92 cells after 48 hrs by coulter counting analysis; format: functional; settings: HOP-92, 48 h; outline: as §1
NCI-H522 = experiment: Growth inhibition of human NCI-H522 cells after 48 hrs by coulter counting analysis; format: functional; settings: NCI-H522, 48 h; outline: as §2
CCRF-CEM = experiment: Growth inhibition of human CCRF-CEM cells after 48 hrs by coulter counting analysis; format: functional; outline: as §1
HT-29 = experiment: Growth inhibition of human HT-29 cells after 48 hrs by coulter counting analysis; format: functional; settings: HT-29, 48 h; outline: as §1
MDA-MB-468 = experiment: Growth inhibition of human MDA-MB-468 cells after 48 hrs by coulter counting analysis; format: functional; settings: MDA-MB-468, 48 h; outline: as §2
NCI-H23 = experiment: Growth inhibition of human NCI-H23 cells after 48 hrs by coulter counting analysis; format: functional; settings: NCI-H23, 48 h; outline: as §2
MDA-MB-231 = experiment: Growth inhibition of human MDA-MB-231 cells after 48 hrs by coulter counting analysis; format: functional; settings: MDA-MB-231, 48 h; outline: as §1
[8] = Growth inhibition of human MOLT4 cells after 48 hrs by coulter counting analysis; format: functional; settings: MOLT-4, 48 h; outline: as §2
[9] = Growth inhibition of human RXF393 cells after 48 hrs by coulter counting analysis; format: functional; settings: RXF 393, 48 h; outline: as §2
[10] = Growth inhibition of human UACC62 cells after 48 hrs by coulter counting analysis; format: functional; settings: UACC-62, 48 h
Outline: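 NCI five-dose screen, 0.01-100 µM, from DMSO stocks diluted in buffer saline (final DMSO <1%). Cells grown in RPMI 1640 + 10% FBS, seeded at 6×10^4 cells/ml, in duplicate wells. Exposure 48 h at 37 °C, 5% CO2. Cells diluted 10-fold in saline and counted by Coulter counter. GI50 derived from log concentration–percent growth inhibition curves. Controls carried matching PBS/saline/DMSO.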

[11] = Growth inhibition of human LOXIMVI cells after 48 hrs by coulter counting analysis; format: functional; settings: LOX IMVI; outline: as §1
SNB-75 = experiment: Growth inhibition of human SNB75 cells after 48 hrs by coulter counting analysis; format: functional; settings: SNB-75, 48 h; outline: as §2
NCI-H460 = experiment: Growth inhibition of human NCI-H460 cells after 48 hrs by coulter counting analysis; format: functional; settings: NCI-H460, 48 h; outline: as §2
CAKI-1 = experiment: Growth inhibition of human CAKI-1 cells after 48 hrs by coulter counting analysis; format: functional; settings: CAKI-1, 48 h; outline: as §1
NCI-H322M = experiment: Growth inhibition of human NCI-H322M cells after 48 hrs by coulter counting analysis; format: functional; outline: as §2
K562 = experiment: Growth inhibition of human K562 cells after 48 hrs by coulter counting analysis; format: functional; settings: K562, 48 h; outline: as §1
RPMI-8226 = experiment: Growth inhibition of human RPMI8226 cells after 48 hrs by coulter counting analysis; format: functional; settings: RPMI-8226, 48 h; outline: as §2
PC-3 = experiment: Growth inhibition of human PC3 cells after 48 hrs by coulter counting analysis; format: functional; settings: PC-3, 48 h; outline: as §2
[12] = Growth inhibition of human NCI60 cells after 48 hrs by coulter counting analysis; format: functional; settings: NCI60, 48 h
Outline: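 Five-dose screen (0.01-100 µM, DMSO-solubilized, under 1% DMSO final), cells in RPMI 1640 + 10% FBS at 6×10^4 cells/ml, duplicate wells, 37 °C, 5% CO2, 48 h. Cells then diluted tenfold in saline and counted by Coulter counter with dilution correction. Controls held buffer/saline/DMSO at matching dilutions. GI50 derived from log concentration-percent growth inhibition curves.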

[13] = Growth inhibition of human NCI-ADR-RES cells after 48 hrs by coulter counting analysis; format: functional; outline: as §2
IGROV-1 = experiment: Growth inhibition of human IGROV1 cells after 48 hrs by coulter counting analysis; format: functional; settings: IGROV-1, 48 h; outline: as §1
[14] = Growth inhibition of human SF539 cells after 48 hrs by coulter counting analysis; format: functional; settings: SF-539, 48 h; outline: as §2
SNB-19 = experiment: Growth inhibition of human SNB19 cells after 48 hrs by coulter counting analysis; format: functional; settings: SNB-19, 48 h; outline: as §2
A498 = experiment: Growth inhibition of human A498 cells after 48 hrs by coulter counting analysis; format: functional; settings: A498, 48 h; outline: as §1
[15] = read-out: LC50 (the source's name)

Chain of Glycogen synthase kinase-3 beta (Homo sapiens) (P49841 whole entry, looked up): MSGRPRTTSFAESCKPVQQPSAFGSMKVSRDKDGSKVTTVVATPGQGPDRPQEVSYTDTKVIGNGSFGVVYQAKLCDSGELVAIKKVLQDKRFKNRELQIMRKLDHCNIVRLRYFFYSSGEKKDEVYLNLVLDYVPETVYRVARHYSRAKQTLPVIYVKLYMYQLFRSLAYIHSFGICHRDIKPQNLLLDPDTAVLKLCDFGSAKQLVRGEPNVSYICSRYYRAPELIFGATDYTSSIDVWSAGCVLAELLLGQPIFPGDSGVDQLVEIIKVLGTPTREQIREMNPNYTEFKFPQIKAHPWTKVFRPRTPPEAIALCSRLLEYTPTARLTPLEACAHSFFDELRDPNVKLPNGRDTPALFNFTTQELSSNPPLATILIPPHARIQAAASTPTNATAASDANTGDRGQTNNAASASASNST

SMILES | GI50 [2] [µM] | GI50 (ACHN) [µM] | GI50 (SK-MEL-2) [µM] | GI50 [4] [µM] | GI50 [5] [µM] | GI50 (NCI-H226) [µM] | GI50 (MCF7) [µM] | GI50 (T47D) [µM] | inhibition [6] [%] | GI50 (M14) [µM] | GI50 [7] [µM] | GI50 (NCI-H522) [µM] | GI50 (HT-29) [µM] | GI50 (MDA-MB-468) [µM] | GI50 (NCI-H23) [µM] | GI50 (MDA-MB-231) [µM] | GI50 [8] [µM] | GI50 [9] [µM] | GI50 [10] [µM] | GI50 (SNB-75) [µM] | further results
COc1c2occc2c(OC)c2c(=O)c(CN3CCOCC3)c(/C=C/c3ccc(Cl)cc3)oc12 | 2.34 | 2.47 | 1.65 | 2.01 | 2.85 | 2.79 | 2.1 | 4.31 | 5 | 2.76 | 1.28 | 1.77 | 2.69 | 2.12 | 3 | 2.92 | 2.84 | 2.36 | 1.9 | 2.41 | GI50 [1]: 1.9 µM; GI50 [3]: 2.38 µM; GI50 (CCRF-CEM): 1.78 µM; GI50 [11]: 2.18 µM; GI50 (NCI-H460): 2.05 µM; GI50 (CAKI-1): 2.45 µM; GI50 (NCI-H322M): 2.54 µM; GI50 (K562): 3.28 µM; GI50 (RPMI-8226): 1.94 µM; GI50 (PC-3): 2.5 µM; LC50 [12]: 87.1 µM; TGI [12]: 33.1 µM; GI50 [13]: 3.12 µM; GI50 (IGROV-1): 1.94 µM
COc1c(C(=O)/C=C/c2ccccc2)c(O)cc2occc12 | 3.76 | 4.51 | 12.4 | 7.83 | 3.76 | 6.03 | 3.52 | 11.1 | 28 | 8.89 | 1.64 | 4.29 | 6.34 | 6.77 | 6.12 | 4.38 | 3.36 | 3.56 | 4.15 | 2.42 | GI50 [1]: 2.76 µM; GI50 [3]: 7.72 µM; GI50 [14]: 3.22 µM; GI50 (SNB-19): 7.33 µM; GI50 (A498): 7.97 µM; GI50 [11]: 1.69 µM; GI50 (NCI-H460): 3.02 µM; GI50 (CAKI-1): 8.07 µM; GI50 (NCI-H322M): 13.6 µM; GI50 (K562): 4.43 µM; GI50 (RPMI-8226): 3.15 µM; GI50 (PC-3): 7.01 µM; LC50 [12]: 55 µM; TGI [12]: 18.6 µM; GI50 [13]: 2.42 µM; GI50 (IGROV-1): 3.51 µM
COc1c2occc2c(OC)c2c(=O)c(CN3CCOCC3)c(/C=C/c3ccc(N(C)C)cc3)oc12 | 1.76 | 2.16 | 1.39 | 1.82 | 2.62 | 2.06 | 1.88 | 2.21 | 13 | 2.34 | 0.24 | 1.83 | 2.2 | 1.76 | 2.56 | 2.22 | 1.58 | 1.81 | 1.86 | 1.39 | CC50 (SK-MEL-2; [15]): 5.89 µM; GI50 (CCRF-CEM): 1.17 µM; GI50 (SNB-19): 1.98 µM; CC50 (HT-29; [15]): 6.68 µM; GI50 (A498): 2.34 µM; LC50 [10]: 7.61 µM; LC50 (SNB-75): 5.75 µM; GI50 (NCI-H460): 2.02 µM; LC50 (lethal concentration, 50% net cell kill) (NCI-H460): 8.48 µM; GI50 (CAKI-1): 1.89 µM; GI50 (NCI-H322M): 1.65 µM; GI50 (K562): 1.85 µM; GI50 (RPMI-8226): 1.49 µM; GI50 (PC-3): 1.69 µM; LC50 [12]: 60.2 µM; TGI [12]: 5.24 µM; GI50 [13]: 2.63 µM; GI50 (IGROV-1): 1.79 µM
